# CHO parental Ca: ATP-evoked calcium signal inhibitors, parental CHO, primary screen, counter-screen for OX1R antagonist project, cell-based, fluorescence, Fluo-8 calcium dye. actives 0.63% (n = 330,000). inhibition, % at 5.6 µM. AID 463079, 2010. parental CHO-K1, ATP-induced calcium, Fluo-8 fluorescence;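 active = inhibition above that plate's mean sample inhibition plus 3 SD, cut at about 26% in these data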;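 also: 0% = ATP-challenged DMSO wells and 100% = DMSO wells without ATP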
#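 Assay system: parental CHO cells; Read-out basis: percent inhibition of ATP-evoked calcium rise, normalized to controls; Benchmarks: ATP and no-ATP DMSO wells; Compound dosing: single nominal dose of 5.6 µM per compound; Signal: Fluo-8 calcium dye fluorescence; Also added: ATP as calcium-mobilizing challenge; Repeats: singlicate.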
# CHO-K1 Ca ag: counter-screen for M1 agonists: effect in parental CHO-K1 cells. activation, % at 3 µM. Fluo-8 calcium fluorescence; scaled to maximal ATP response, vehicle zero. actives 0.48% (n = 360,000). AID 602248, 2012; in the data active = activation above about 15%;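 also: untransfected CHO-K1 host cells lacking M1 receptor as counterscreen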
# CHO-K1 Ca antag: counter-screen for M1 antagonists: effect in parental CHO-K1 cells. inhibition, % at 3 µM. actives 0.6% (n = 360,000). AID 602250. ATP-induced calcium, Fluo-8 fluorescence;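 active = inhibition above a per-plate cutoff, the plate's mean sample inhibition plus 3 SD, cut at about 24% in these data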;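 also: 0% = DMSO plus EC80 ATP and 100% = DMSO alone without ATP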
# CHO-K1 Ca PAM: nonselective calcium activators in parental CHO-K1 cells, primary screen, counter-screen for M1 PAM project, cell-based, Fluo-8 calcium fluorescence, full deck, 1536-well; ATP EC20; 0% at ATP EC20, 100% at ATP max; activation, % at 3 µM; actives 0.02% (n = 360,000); AID 602247, 2012;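 active = activation above the run cutoff, the mean activation of all test compounds plus 3 SD, cut at about 40% in these data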;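 also: peak over basal fluorescence ratio in a 140 s read after ATP addition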
# OX1R antag-1: antagonists of human orexin 1 receptor (OX1R); Orexin/Hypocretin receptor type 1 (Homo sapiens), O43613; OX1R-expressing cells, FRET antagonist read-out; inhibition, % at 6.6 µM; actives 1.8% (n = 330,000); in the data active = inhibition mostly above about 38%, no sharp cut-off; inactive = mostly below about 40%;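 also: 0% = agonist challenge alone and 100% = reference antagonist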
# Target sequence (O43613 whole entry, looked up): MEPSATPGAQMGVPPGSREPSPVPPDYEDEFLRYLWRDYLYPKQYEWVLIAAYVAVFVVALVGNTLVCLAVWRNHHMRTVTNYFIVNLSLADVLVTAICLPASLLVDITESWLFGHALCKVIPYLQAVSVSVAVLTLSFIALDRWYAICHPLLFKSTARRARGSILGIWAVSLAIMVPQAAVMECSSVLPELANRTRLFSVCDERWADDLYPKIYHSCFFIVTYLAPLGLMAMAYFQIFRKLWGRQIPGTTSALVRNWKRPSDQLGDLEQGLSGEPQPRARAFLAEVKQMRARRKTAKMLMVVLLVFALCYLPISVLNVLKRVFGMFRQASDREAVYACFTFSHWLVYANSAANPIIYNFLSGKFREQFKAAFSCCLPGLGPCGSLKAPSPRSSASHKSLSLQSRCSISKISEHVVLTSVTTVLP
# OX1R antag-2: OX1R (HCRTR1) antagonists, primary screen, fluorescence, CHO/OX1R cells, Fluo-8 calcium, orexin A; Orexin/Hypocretin receptor type 1 (Homo sapiens), O43613; Fluo-8 calcium fluorescence; inhibition, % at 5 µM; actives 0.43% (n = 330,000); AID 434989, 2010;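 active = inhibition above its plate's threshold, mean inhibition of all tested compounds on the plate plus 3 SD, cut at about 37% in these data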;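 also: 0% = orexin A challenge wells and 100% = SB-334867-A antagonist wells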
# * hit, by the source's call; . = not tested or not shown. Hits are enriched below; roughly 2.9% of the tested compounds scored in any of these assays.
SMILES,CHO parental Ca,CHO-K1 Ca ag,CHO-K1 Ca antag,CHO-K1 Ca PAM,OX1R antag-1,OX1R antag-2
Cc1ccc(CNC(=O)C2CCC(=O)N(CCc3cccc(F)c3)C2)cc1 (stereo not drawn),-19,1,1,2,11,-25
CN1CCN(S(=O)(=O)c2ccc(F)cc2)CC1,.,0,-10,5,.,.
CC1CN(C(=O)c2ccc(NS(=O)(=O)c3ccc(C(C)(C)C)cc3)cc2)CC(C)O1 (stereo not drawn),.,25*,0,-14,.,.
CCNc1nc2nc3ccc(C)cn3c(=O)c2cc1C(=O)NCC1CCCO1 (stereo not drawn),-17,0,-5,3,64*,-23
COCCOC(=O)c1[nH]c2c(c1C)C(=O)CC(c1ccccc1)C2 (stereo not drawn),42*,2,8,-6,27,-6
CCCCn1c(N)c(N(CC(C)C)C(=O)CCS(=O)(=O)c2ccc(C)cc2)c(=O)[nH]c1=O,-12,0,-11,7,4,-24
COc1ccc(NC(=O)N(C)C[C@H]2Oc3ncc(Br)cc3C(=O)N([C@H](C)CO)C[C@@H]2C)cc1,.,0,-13,15,.,.
CN(C(=O)COc1ccccc1C(=O)NCCOc1ccccc1)c1ccccc1,92*,11,25*,1,80*,78*
O=C(N/N=C/c1ccc([N+](=O)[O-])o1)c1cc2ccccc2o1,-5,1,-13,5,31,-6
CCN(CC(O)CON=C1c2ccccc2-c2ccccc21)S(=O)(=O)c1ccc(C)cc1 (stereo not drawn),-20,1,-2,9,73*,26
CN(C)c1ccc(NS(=O)(=O)c2cc3c4c(c2)CC(=O)N4CCC3)cc1,7,0,10,-24,4,-7
c1cc(-c2n[nH]c(-c3ccncc3)n2)ccn1,-2,20*,-1,3,12,-7
CCCCCC(=O)Nc1ccc(C(=O)CN2C(=O)NC3(CCCCCC3)C2=O)cc1,-14,0,13,-17,21,-3
N#Cc1ccsc1NC(=O)COC(=O)c1cc2ccccc2cc1O,-14,4,3,8,41*,-8
Cc1cc(C)n2nc(SCC(=O)N3CCN(c4ccccc4)CC3)nc2n1,-12,1,-12,11,7,-15
COc1ccc(C2/C=C\CN(S(=O)(=O)c3cccc4cccnc34)CC(=O)N2Cc2ccc(F)cc2)cc1 (stereo not drawn),-23,1,-7,-15,40,-30
Cc1ccc(NC(=O)CSc2nnc(CNC(=O)c3c(F)cccc3Cl)o2)cc1,-10,0,26*,-6,5,-24
CC(=O)C1=C(C)NC(=S)NC1c1cc([N+](=O)[O-])ccc1O (stereo not drawn),-3,17*,-7,0,22,-3
O=C(c1ccco1)n1nc(-c2ccco2)nc1SCc1ccccc1,9,0,2,6,8,-10
COc1ccccc1N1CCN(Cc2cn[nH]c2-c2ccc(F)cc2)CC1,-41,19*,-32,27,12,-45
CC(=O)c1ccc(NC(=O)Cn2cnc(S(=O)(=O)N3CCc4ccccc43)c2)cc1,-5,0,25*,-24,9,4
CN(C)c1ccc(NC(=O)Nc2ccc3snnc3c2)cc1,21,13,18,2,54,30
CCOC(=O)N1CCN(c2cc(NCCC(=O)O)c3c4c(onc24)-c2ccccc2C3=O)CC1,-17,0,4,4,73*,-28
CCn1c(=O)c(C(=O)Nc2nc3ccccc3[nH]2)c(O)c2ccccc21,98*,2,20,9,34,106*
COc1ccc(C(=O)N2CCN(S(=O)(=O)c3ccc(Cl)cc3)CC2)cc1OC,5,2,-7,20,8,-29
Cc1csc(NC(=O)COCC(=O)O)c1-c1nc2ccccc2s1,-2,0,-6,1,53*,7
COc1ccc(NC2=C(Cl)C(=O)N(CCc3ccccc3)C2=O)cc1,-12,0,0,-6,21,1

# Bioassay records (PubChem)
